# High-throughput results: PubChem BioAssay, several laboratories
# In the library only some 4.1% were active in any assay of this set; here they are far more common.
# NF-kB neuron act – activators of NF-kB expression in neurons, primary screen, cell-based, HTS. 1.6% of 190,000 active. fold change at 12.5 µM. human neuronal cells, NF-kB reporter expression; active compounds read high. AID 1239, 2008; in the data active = fold change above about 3.3
# STAT1 act – STAT1 signaling activators, primary screen, cell-based, HTS, luciferase reporter. NIH 3T3 STAT1-luciferase reporter, IFN-gamma, luminescence; 100% = IFN-gamma alone, no compound. activation (% of control), % at 5.5 µM. 2.6% of 200,000 active. AID 932, 2007;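 active = activation above the screen-wide mean activation plus 3 SD, cut at about 130% in these data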;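 also: raw ratio to IFN-gamma control signal so 100% means no change and 0% no light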
# FLuc inh counter – firefly luciferase enzyme inhibitors, primary screen, artefact control for luciferase-based inhibitor screens, biochemical, luminescence, ATPLite; 10 min; inhibition, % at 10 µM; AID 1006, 2008; 1.5% of 200,000 active; Luciferin 4-monooxygenase (Photinus pyralis), P08659;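 active = inhibition above about 50% when tested at 10 µM, limit read from the data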
# Target sequence (P08659 whole entry, looked up): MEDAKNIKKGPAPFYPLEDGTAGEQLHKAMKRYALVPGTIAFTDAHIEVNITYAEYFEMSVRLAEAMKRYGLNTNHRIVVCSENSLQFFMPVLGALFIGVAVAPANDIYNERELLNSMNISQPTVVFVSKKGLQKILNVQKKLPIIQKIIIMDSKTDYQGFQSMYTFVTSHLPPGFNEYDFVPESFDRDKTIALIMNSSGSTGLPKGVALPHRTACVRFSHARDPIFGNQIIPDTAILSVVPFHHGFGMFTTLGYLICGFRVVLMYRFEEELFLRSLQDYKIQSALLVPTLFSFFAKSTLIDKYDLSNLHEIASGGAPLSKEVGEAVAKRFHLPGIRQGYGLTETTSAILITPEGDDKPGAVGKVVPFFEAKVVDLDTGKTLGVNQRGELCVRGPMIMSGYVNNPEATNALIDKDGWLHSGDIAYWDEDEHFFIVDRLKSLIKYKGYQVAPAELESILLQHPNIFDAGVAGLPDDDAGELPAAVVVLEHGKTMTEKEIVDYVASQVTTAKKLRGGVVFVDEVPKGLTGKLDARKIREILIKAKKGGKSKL
# FLuc stim CS – FLuc activators, initial screening, artefact control for FLuc-dependent activation tests, biochemical, ATPlite luminescence. Luciferin 4-monooxygenase (Photinus pyralis), P08659. ATPlite luciferase biochemical, 10 min; 0 = ATP-free wells, 1 = DMSO control. activation factor at 10 µM. 200,000 tested, under 10 active. AID 1027, 2008;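 active = luciferase activation factor, scaled between plate controls, of at least 2 with compound at 10 µM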
#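 System: Luciferase/luciferin detection reagent, cell-free biochemical luciferase assay | Medium: PBS buffer for ATP | Dosing: Test compounds dosed from 2 mM stocks in 100% DMSO | Timing: 10 min at ambient temperature | Signal: Luminescence measurement of luciferase light output | Evaluation: Luciferase activation, seen as luminescence increase over controls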
# APP 5'UTR act – activators of APP 5'UTR luciferase reporter, primary screen, SH-SY5Y cells; AID 1276, 2008; activation, % at 2 µM; 1% of 190,000 active; SH-SY5Y APP 5'UTR luciferase reporter, luminescence; zero percent = DMSO vehicle wells;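 active = activation above a set limit, based on mean plus 3 SD of controls, cut at about 140% in these data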
# Active calls of the source: *; . = no result given.
SMILES,NF-kB neuron act,STAT1 act,FLuc inh counter,FLuc stim CS,APP 5'UTR act
CCc1ccc2c(c1)C1(NN=C(c3ccc(C)cc3)S1)C(=O)N2 (stereo not drawn),0.87,102,3,1,46
Clc1cccc(OCCN2CCN(CCOc3cccc(Cl)c3)CC2)c1,0.8,103,-1,1,-3
CCN(CC)c1ccc2cc(C(=O)Nc3cccnc3N3CCOCC3)c(=O)oc2c1,.,.,-7,1.1,.
Cc1ccc2nc(C)/c(=N\O)c(C)nc2c1,1.4,137*,-3,1,195*
CC(=O)c1cccc(NC(=O)c2noc3c2CCc2ccccc2-3)c1,1.6,123,32,0.7,169*
Fc1ccc(-c2cnc(-c3cccs3)o2)cc1,1.8,142*,35,0.7,70
O=C(COc1ccc2c(c1)C(=O)CC1(CCCCC1)O2)NCc1ccccc1,1.4,98,-8,1.1,-5
O=S(=O)([N-]c1nc2ccccc2nc1-[n+]1ccccc1)c1ccc(F)cc1,1.4,105,-7,1.1,-1
COc1ccccc1CNC(=O)CSc1ccsc1[N+](=O)[O-],2.5,137*,-1,1,60
COc1ccc(-c2cc3nc4c(c(=O)n3[nH]2)CCC4)cc1,2.6,122,52*,0.5,12
CCOC(=O)c1c(C)[nH]c(C=Nc2ccc(OC)cc2)c1O,1.8,120,26,0.7,-3
CN=c1scc(-c2cccs2)n1/N=C/c1ccccc1O,0.17,58,94*,0.1,-53
CCC(C)(C)C1CCC(=NNC(=O)c2ccoc2C)CC1 (stereo not drawn),1.7,126,-4,1,144*
COc1ccc(NC(=O)/C(C#N)=C\c2ccc(N3CCOCC3)o2)cc1,1.3,126,84*,0.2,47
COc1ccc(CCNC(=O)CN2C(=O)NC(CCSC)C2=O)cc1 (stereo not drawn),1,95,-5,1,3
COc1ccc(OC)c(NC(=S)N(CCc2c(C)[nH]c3ccc(C)cc23)Cc2cccs2)c1,0.83,97,-1,1,-26
CCNC(=O)C1CC(=O)N(Cc2ccc3c(c2)OCO3)C(=Nc2ccc(F)cc2)S1 (stereo not drawn),1.1,98,-6,1.1,1
Cc1cc(C(=O)Nc2sc(C)c(-c3ccc(F)cc3)c2C(N)=O)no1,0.86,161*,40,0.6,51
CSc1ccc(/C=C/C(=O)c2ccc(NC(C)=O)cc2)cc1,0.89,93,9,0.9,7
COc1ccc(/C(=C\Nc2ccc(C)c(C)c2)C(C)=O)cc1OC,1,103,-2,1,10
O=C(Nc1ccc2oc(-c3ccccc3)nc2c1)c1ccccc1F,2.8,146*,18,0.8,102
Cn1ccsc1=NC(=O)c1ccccc1F,1.8,110,-3,1,5
C/C(=N\Nc1ccc(C(=O)O)cc1)c1ccc(-n2ccnc2)cc1,1,138*,1,1,102
Cc1cccc(-n2ncc3c(N4CC(C)CC(C)C4)ncnc32)c1 (stereo not drawn),2.3,133*,19,0.8,.
CCC(=O)Nc1cc(C(=O)OCC(=O)c2ccccc2Cl)ccc1C,2.2,125,30,0.7,24
SMILES,NF-kB neuron act,STAT1 act,FLuc inh counter,FLuc stim CS,APP 5'UTR act
c1ccc(Nc2nc3ccccc3o2)cc1,5.3*,137*,58*,0.4,133
CCN(CC)CCC(=O)NC(C)(C)Cc1ccc(O)cc1,1.3,102,-7,1.1,0
O=C(/C(=C/c1ccc(Cl)cc1)c1nc2ccccc2[nH]1)c1cccs1,0.57,86,3,1,39
Cc1cc(C(=O)NCCC2=CCCCC2)ccc1[N+](=O)[O-],3,133*,2,1,57
O=c1c2c(nc3cc(-c4ccccc4Cl)[nH]n13)CCS2,2.1,111,74*,0.3,120
CCN1C(=O)S/C(=C\c2ccc(N3CCOCC3)cc2C)C1=O,1.4,144*,40,0.6,34
Cc1ccc(-c2nnc(-c3ccc4c(c3)OCO4)o2)cc1,1.1,130*,52*,0.5,130
O=C(NCCc1ccccc1)c1cccnc1,1.9,125,2,1,9
O=C(O)c1cc(N/N=C/c2ccc(OCc3ccccc3)cc2)ccc1Cl,2.6,134*,8,0.9,104
CC(=O)N[C@@H](Cc1c[nH]c2ccccc12)C(=O)OCC(=O)NCc1ccc2c(c1)OCO2,1.2,96,-3,1,-10
O=C(CSc1cccc[n+]1[O-])c1cc(Cl)ccc1Cl,7*,108,-4,1,-27
O=C1c2ccccc2C2=Nc3ccccc3SC(c3cccc(F)c3)C12 (stereo not drawn),1.1,108,-4,1,-17
COc1ccc(-c2cc3nc(C)cc(NCCO)n3n2)cc1,1.9,105,23,0.8,-3
O=c1c2sc(-c3ccccc3)cc2nc2n1CCC2,3.9*,106,55*,0.5,125
Cc1ccccc1Nc1nc(N)nc(COC(=O)c2cccn2C)n1,2.9,141*,2,1,77
COc1ccc(C(=O)c2ccc(N(C)C)cc2)c(OC)c1,0.9,115,-5,1,-78
Cc1ccc2nc(-c3ccc(NC(=O)CSc4nccc(=O)[nH]4)cc3)sc2c1,1.9,134*,38,0.6,144*
Cc1nc2c(C)cccc2cc1C(=O)N/N=C/c1cccc([N+](=O)[O-])c1,0.99,95,-4,1,-14
CCn1c(C)nc2cc(C(=O)N/N=C/c3ccc(OC)cc3)ccc21,1.2,112,-3,1,38
COC(=O)CNc1c(-c2ccccn2)nc2ccc(Br)cn12,1,150*,77*,0.2,96
O=C(O)CSc1nnc(NC(=O)c2ccc3c(c2)OCO3)s1,0.92,65,91*,0.1,1
CC(C)c1ccc(NCCC(=O)c2cccs2)cc1,1,123,12,0.9,43
COc1ccc(N2CCN(C(=O)C3CCN(S(=O)(=O)N4CCOCC4)CC3)CC2)cc1,1,90,-8,1.1,7
O=C(N/N=C/C=C/c1ccccc1[N+](=O)[O-])c1cccnc1,0.85,98,-6,1.1,6
O=C(Oc1ccc(-c2ccccc2)cc1)N1CCCCC1,7*,130*,7,0.9,5
CC(=O)Nc1cc2ccccc2oc1=O,1.5,108,-3,1,12
